Data set [1] relates to Rattus norvegicus. The data set is described as follows: Half life in Sprague-Dawley rat at 1 mg/kg, iv by LC/MS analysis. The class given is ADME, organism-based. The arrangement: dose 1 mg/kg, route intravenous. Particulars: in vivo. A digest of the protocol:
(§1)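 Male Sprague-Dawley rats (n=2, 250-300 g), carotid and jugular cannulated; 1 mg/kg iv via jugular catheter in 20% DMSO/80% saline. Arterial blood from pre-dose to 24 h, EDTA plasma analysed by LC/MS/MS; noncompartmental analysis of individual profiles.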

Data set [2] is described as follows: Half life in iv dosed Beagle dog. The class given is ADME, organism-based, Canis lupus familiaris. To be noted: in vivo.
Data set [3] deals with Rattus norvegicus. As to the kind of experiment: Cmax in Sprague-Dawley rat at 10 mg/kg, po by LC/MS analysis. The class given is ADME, organism-based. The arrangement: dose 10 mg/kg, route oral. To be noted: in vivo.
Data set [4] has as its system Rattus norvegicus. As to the kind of experiment: Volume of distribution at steady state in Sprague-Dawley rat at 1 mg/kg, iv by LC/MS analysis. The class given is ADME, organism-based. The arrangement: dose 1 mg/kg, route intravenous. Particulars: in vivo. The method in brief:
as §1

Data set [5] has as its system Rattus norvegicus. As to the kind of experiment: Oral bioavailability in Sprague-Dawley rat at 10 mg/kg by LC/MS analysis. The class given is ADME, organism-based. Particulars: in vivo.
Data set [6] can be described thus: Half life in rhesus monkey at 1 mg/kg, iv by LC/MS analysis. The class given is ADME, organism-based, Macaca mulatta. Also on record: dose 1 mg/kg, route intravenous. Particulars: in vivo. The method in brief: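 Rhesus monkeys (8-11 kg) tranquilized with ketamine 10 mg/kg im and Telazol 3 mg/kg im. Compound given iv at 1 mg/kg, blood collected, plasma analysed by LC/MS/MS (MRM, positive ESI).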

Data set [7] deals with Rattus norvegicus. The data set is described as follows: AUC (0 to 24 hrs) in Sprague-Dawley rat at 10 mg/kg, po by LC/MS analysis. The class given is ADME, organism-based, Plasma. The arrangement: time < 24 hr, dose 10 mg/kg, route oral. Particulars: in vivo.
Data set [8] concerns Rattus norvegicus. The data set is described as follows: AUC (0 to 24 hrs) in Sprague-Dawley rat at 1 mg/kg, iv by LC/MS analysis. The class given is ADME, organism-based, Plasma. Particulars: in vivo. The arrangement: time < 24 hr, dose 1 mg/kg, route intravenous. A digest of the protocol: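 Male Sprague-Dawley rats (n=2, 250-300 g) with carotid artery and jugular vein catheters, acclimated about one week, fed ad libitum. Dose given through the jugular catheter in 20% DMSO/80% saline at 1 mL/kg. Carotid blood drawn pre-dose and at 2, 7, 15, 30 min and 1, 2, 4, 7, 24 h into chilled EDTA tubes. Plasma measured by LC/MS/MS; parameters from noncompartmental analysis of individual profiles.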

For data set [9], the system named is Plasma. As to the kind of experiment: Fraction unbound in rat plasma by equilibrium dialysis. The class given is ADME, cell-free. The method in brief: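 Rat plasma spiked with compound, equilibrium dialysis against 25 mM phosphate buffer pH 7.4 for 4 h at 37 °C with shaking; both chambers matrix-matched, acetonitrile-extracted and quantified by LC/MS/MS; triplicate.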
(In equilibrium dialysis only unbound substance equilibrates across the membrane.)

Data set [10] concerns Plasma. The data set is described as follows: Fraction unbound in human plasma. The class given is ADME, cell-free.
Data set [11] deals with Metabotropic glutamate receptor 6 (Homo sapiens, UniProt O15303). The data set is described as follows: Positive allosteric modulator activity at human mGlu6 receptor at 10 uM by thallium flux assay. A digest of the protocol: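 Cells expressing human mGlu6 with GIRK channels, thallium flux double-addition protocol. 10 µM compound or vehicle was added, then a full glutamate concentration-response 2.5 min later. A left shift >2-fold was scored as potentiator activity. A right shift >2-fold or max depression ≥75% was scored as antagonist activity. Mean ± SEM of three experiments in singlicate.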

The test system of data set [12] is Brain. As to the kind of experiment: Fraction unbound in rat brain homogenate by equilibrium dialysis. The class given is ADME, tissue-based.
In another data set the target is Cytochrome P450 2C9 (Homo sapiens, UniProt P11712). The data set is described as follows: Inhibition of CYP2C9 in human liver microsomes using diclofenac as substrate. Background: Microsomes from liver hold many membrane-bound enzymes, among them those of drug oxidation.
The nature of data set [13]: Intrinsic clearance in rat hepatic microsomes at 1 uM by LC/MS/MS analysis. The class given is ADME, Microsome. To be noted: rat liver microsomes.
The target in another data set is T1, Cytochrome P450 1A2 (Homo sapiens, UniProt P05177).
T1 sequence (P05177 whole entry): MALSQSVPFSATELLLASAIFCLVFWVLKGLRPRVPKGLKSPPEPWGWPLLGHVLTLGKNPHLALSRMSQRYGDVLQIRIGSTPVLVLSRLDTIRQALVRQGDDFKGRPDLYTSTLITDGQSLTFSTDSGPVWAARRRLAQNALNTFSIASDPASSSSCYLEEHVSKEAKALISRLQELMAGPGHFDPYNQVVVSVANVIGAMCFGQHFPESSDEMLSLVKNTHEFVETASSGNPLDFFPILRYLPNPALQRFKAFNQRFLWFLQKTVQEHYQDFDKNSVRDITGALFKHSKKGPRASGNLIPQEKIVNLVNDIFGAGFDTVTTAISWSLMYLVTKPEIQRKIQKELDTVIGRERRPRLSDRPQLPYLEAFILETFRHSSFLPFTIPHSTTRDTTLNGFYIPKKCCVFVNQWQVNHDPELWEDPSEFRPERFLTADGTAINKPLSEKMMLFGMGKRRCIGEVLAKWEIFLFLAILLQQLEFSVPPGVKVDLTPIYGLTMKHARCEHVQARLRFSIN
As to the kind of experiment: Inhibition of CYP1A2 in human liver microsomes using phenacetin as substrate.

Data set [14] can be described thus: Intrinsic clearance in human hepatic microsomes. The class given is ADME, Microsome. To be noted: human liver microsomes.
Another data set concerns the target Cytochrome P450 2C19 (Homo sapiens, UniProt P33261). The data set is described as follows: Inhibition of CYP2C19 in human liver microsomes using S-mephenytoin as substrate. The class given is ADME, Microsome.
The next data set deals with Cytochrome P450 2D6 (Homo sapiens, UniProt P10635). The data set is described as follows: Inhibition of CYP2D6 in human liver microsomes using […] as substrate. The class given is ADME, Microsome. The method in brief: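 Pooled human liver microsomes (0.1 mg/mL) with probe cocktail (phenacetin 10 µM, diclofenac 5 µM, dextromethorphan 5 µM, midazolam 2 µM) in 0.1 M phosphate pH 7.4; compound 100 nM–30 µM in duplicate, 15 min preincubation at 37 °C, then 1 mM NADPH for 8 min. LC/MS/MS of metabolite formation; IC50 derived.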

Data set [15] can be described thus: Ratio of AUC in brain to plasma in Sprague-Dawley rat.
A short description of data set [16]: AUC (0 to 6 hrs) in Sprague-Dawley rat hepatic portal vein plasma at 10 mg/kg, po. Also on record: time < 6 hr, dose 10 mg/kg, route oral. The class given is ADME, organism-based.
In data set [17] the test system is Brain. As to the kind of experiment: AUC (0 to 6 hrs) in Sprague-Dawley rat brain at 10 mg/kg, po. The class given is ADME, organism-based. The arrangement: time < 6 hr, dose 10 mg/kg, route oral. Particulars: in vivo.

These results are taken from ChEMBL document CHEMBL1921795, “Discovery, synthesis, and structure-activity relationship development of a series of N-4-(2,5-dioxopyrrolidin-1-yl)phenylpicolinamides (VU0400195, ML182): characterization of a novel positive allosteric modulator of the metabotropic glutamate receptor 4 (mGlu(4)) with oral efficacy in an …” (J Med Chem, 2011).

The term half-life denotes how long it takes for the measured level to halve. Broadly, the Cmax is the peak of the concentration-time curve. What is called Vdss is the apparent volume that relates the amount in the body to the concentration in plasma or blood. One may read the AUC as concentration integrated over time. By EC50 is commonly meant the concentration giving half of the maximal effect. As a reminder, the IC50 is the concentration needed to halve the response being measured. For orientation: CLint scaled means a measure of how fast metabolising enzymes remove a compound, apart from limits set by blood flow. As usually defined, the Kp is tissue or fluid exposure divided by exposure in the circulation. What is called AUC(0-t) is the area under the concentration-time curve up to a stated or last time point.

Sequence of Metabotropic glutamate receptor 6 (O15303 whole entry): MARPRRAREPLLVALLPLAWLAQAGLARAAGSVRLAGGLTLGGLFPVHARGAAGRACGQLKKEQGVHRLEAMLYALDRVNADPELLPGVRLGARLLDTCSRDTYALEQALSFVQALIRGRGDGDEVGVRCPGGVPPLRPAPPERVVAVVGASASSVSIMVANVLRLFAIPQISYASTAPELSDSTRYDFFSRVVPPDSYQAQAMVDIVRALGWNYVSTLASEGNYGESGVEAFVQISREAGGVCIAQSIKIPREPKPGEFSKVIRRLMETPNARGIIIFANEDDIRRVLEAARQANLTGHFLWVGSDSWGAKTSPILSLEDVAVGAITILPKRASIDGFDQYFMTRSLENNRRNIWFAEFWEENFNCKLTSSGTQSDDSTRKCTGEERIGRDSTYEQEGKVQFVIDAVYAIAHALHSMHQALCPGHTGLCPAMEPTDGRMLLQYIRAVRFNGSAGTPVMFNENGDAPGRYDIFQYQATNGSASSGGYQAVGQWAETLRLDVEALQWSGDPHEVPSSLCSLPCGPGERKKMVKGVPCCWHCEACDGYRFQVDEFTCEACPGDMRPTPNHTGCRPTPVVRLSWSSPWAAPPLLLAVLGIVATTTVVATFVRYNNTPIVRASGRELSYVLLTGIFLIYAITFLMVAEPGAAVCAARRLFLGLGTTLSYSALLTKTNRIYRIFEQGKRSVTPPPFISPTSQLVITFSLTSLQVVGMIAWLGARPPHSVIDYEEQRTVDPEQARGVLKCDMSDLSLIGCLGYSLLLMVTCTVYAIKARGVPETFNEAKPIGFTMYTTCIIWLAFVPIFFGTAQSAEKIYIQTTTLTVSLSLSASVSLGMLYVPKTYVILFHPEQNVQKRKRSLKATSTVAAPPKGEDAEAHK
Sequence of Cytochrome P450 2C19 (P33261 whole entry): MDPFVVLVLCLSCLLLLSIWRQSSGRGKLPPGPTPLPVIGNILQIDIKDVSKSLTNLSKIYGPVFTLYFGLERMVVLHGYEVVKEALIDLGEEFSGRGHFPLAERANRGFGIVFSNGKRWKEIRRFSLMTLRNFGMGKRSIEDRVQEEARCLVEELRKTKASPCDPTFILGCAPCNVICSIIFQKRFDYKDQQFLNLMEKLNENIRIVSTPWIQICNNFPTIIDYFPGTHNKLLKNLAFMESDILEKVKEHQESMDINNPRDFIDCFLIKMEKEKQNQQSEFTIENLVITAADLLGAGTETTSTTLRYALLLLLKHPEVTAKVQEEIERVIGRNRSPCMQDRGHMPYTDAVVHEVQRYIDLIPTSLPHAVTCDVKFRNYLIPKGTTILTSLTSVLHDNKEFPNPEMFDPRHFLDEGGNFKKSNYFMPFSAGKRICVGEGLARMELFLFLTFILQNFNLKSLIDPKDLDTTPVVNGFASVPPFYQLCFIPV
Sequence of Cytochrome P450 2C9 (P11712 whole entry): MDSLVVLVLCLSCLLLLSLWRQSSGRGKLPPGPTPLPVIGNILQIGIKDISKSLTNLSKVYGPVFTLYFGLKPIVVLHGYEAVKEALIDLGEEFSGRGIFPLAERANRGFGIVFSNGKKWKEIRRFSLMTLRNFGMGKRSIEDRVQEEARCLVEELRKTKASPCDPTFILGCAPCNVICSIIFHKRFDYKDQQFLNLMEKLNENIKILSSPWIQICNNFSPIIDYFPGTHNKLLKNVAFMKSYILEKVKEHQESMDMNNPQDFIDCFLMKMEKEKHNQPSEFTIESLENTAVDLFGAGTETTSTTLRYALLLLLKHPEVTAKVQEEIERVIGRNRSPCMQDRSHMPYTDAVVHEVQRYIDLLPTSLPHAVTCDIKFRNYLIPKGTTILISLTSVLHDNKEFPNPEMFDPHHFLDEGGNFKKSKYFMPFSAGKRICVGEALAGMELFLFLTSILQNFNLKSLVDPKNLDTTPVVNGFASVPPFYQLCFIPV
Sequence of Cytochrome P450 2D6 (P10635 whole entry): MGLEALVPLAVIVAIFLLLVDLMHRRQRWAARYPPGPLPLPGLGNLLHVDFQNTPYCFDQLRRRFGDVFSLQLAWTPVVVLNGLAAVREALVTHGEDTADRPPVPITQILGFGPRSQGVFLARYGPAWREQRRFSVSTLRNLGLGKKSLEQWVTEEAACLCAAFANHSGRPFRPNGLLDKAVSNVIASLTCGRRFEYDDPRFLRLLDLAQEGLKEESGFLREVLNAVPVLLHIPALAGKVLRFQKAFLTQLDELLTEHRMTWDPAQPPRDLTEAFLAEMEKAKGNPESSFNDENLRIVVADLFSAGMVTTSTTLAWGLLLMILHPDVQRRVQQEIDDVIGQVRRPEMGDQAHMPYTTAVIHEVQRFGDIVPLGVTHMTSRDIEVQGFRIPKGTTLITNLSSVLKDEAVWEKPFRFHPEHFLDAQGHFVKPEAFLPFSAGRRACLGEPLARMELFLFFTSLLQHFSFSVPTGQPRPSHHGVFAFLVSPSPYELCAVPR

Regarding `Cl.O=C(Nc1ccc(N2C(=O)CC(c3ccccc3)C2=O)c(Cl)c1)c1ccccn1` (configuration not stated), in the data set with Rattus norvegicus [1], the t1/2 is 5.48 h. Further, the half-life in [2] and in [6] was over 3 h in each case. In the data set on Rattus norvegicus [3], this molecule displayed a Cmax of 553 ng/mL. Besides, the Vdss in the data set with Rattus norvegicus [4] came to 0.58 L/kg. This molecule came in with a F in the data set with Rattus norvegicus [5] of 8.3%. Besides, the AUC in the data set with Rattus norvegicus [7] was 2685 ng·h/mL; in the data set with Rattus norvegicus [8] it was 3225 ng·h/mL.
For the molecule `O=C(Nc1ccc(N2C(=O)[C@@H]3[C@H](C2=O)[C@@H]2C=C[C@H]3C2)c(Cl)c1)c1ccccn1` (mixture of isomers), the Fu with Plasma [9] is reported as 3.2%; in the data set on Plasma [10], 4.1%; with Brain [12], 7.6%. Further, the EC50 in [11] was over 10 µM. For the same molecule, the IC50 at Cytochrome P450 2C9, against Cytochrome P450 1A2, against Cytochrome P450 2C19 and against Cytochrome P450 2D6 was over 30 µM in each case. The intrinsic metabolic clearance (CLint scaled) at 1 µM in data set [13] is 53 mL/min/kg. This molecule also returned a CLint scaled in data set [14] of 19.7 mL/min/kg.
Regarding `Cl.O=C(Nc1ccc(N2C(=O)[C@@H]3[C@H](C2=O)[C@@H]2C=C[C@H]3C2)c(Cl)c1)c1ccccn1`, the t1/2 in the data set on Rattus norvegicus [1] turned out to be 0.673 h. The molecule further had a Cmax with Rattus norvegicus [3] of 238 ng/mL. Also, the concentration ratio (Kp) in data set [15] was found to be 0.93. In the data set with Rattus norvegicus [4], this molecule had a Vdss of 18 L/kg. This molecule also yielded an AUC(0-t) at 6 h in data set [16] of 8.48 nM·h. Besides, the F in the data set with Rattus norvegicus [5] is 97%. Moreover, the values for the AUC with Rattus norvegicus [7], in the data set with Rattus norvegicus [8] and in the data set with Brain [17] were 4354 ng·h/mL, 454 ng·h/mL and 800 nM·h, respectively.
